Activity calls are given as the source filed them.
Legend:
Dengue virus = assay: Inhibition of Dengue virus NS2B-NS3 protease using Abz-NleKRRS-3-(NO2)Y as substrate at 50 uM preincubated for 15 mins measured every sec for 15 mins by fluorimetric analysis
Prothrombin (Bos taurus) = Prothrombin (Bos taurus) (UniProt P00735); assay: Inhibition of bovine plasma thrombin using Boc-Val-Pro-Arg-AMC as substrate at 25 uM preincubated for 15 mins measured after 10 mins by fluorimetric assay
Outline: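 Purchased bovine plasma thrombin at 10 nM final, preincubated 15 min with 25 μM inhibitor; reaction started with 50 μM substrate. Buffer 50 mM Tris-HCl pH 7.5, 150 mM NaCl, 0.05% Tween 20. Triplicate, averaged.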

Escherichia coli [1] = assay: Inhibition of Escherichia coli MurA using PEP as substrate assessed as inorganic phosphate release at 25 uM preincubated for 10 mins measured after 60 mins […]
Escherichia coli [2] = assay: Inhibition of Escherichia coli MetAP at 10 uM after 15 mins by fluorescence analysis

Row | inhibition (Dengue virus) | inhibition (Prothrombin (Bos taurus)) | inhibition (Escherichia coli [1]) | inhibition (Escherichia coli [2]) | SMILES
1 | inactive | inactive | inactive | inactive | O=C1CNC(=S)N1
2 | 18% | inactive | inactive | inactive | COc1ccccc1/C=C1\NC(=O)NC1=O
3 | 60% | 24% | 20% | inactive | O=C1NC(=S)S/C1=C\c1sccc1Br
4 | inactive | 20% | 69% | inactive | C/C(=C1/SC(=S)NC1=O)c1ccc(F)cc1
5 | 13% | inactive | 17% | inactive | COc1cc(/C=C2\NC(=O)NC2=O)ccc1O
6 | 29% | 15% | 58% | 12% | O=C1NC(=S)S/C1=C\c1cccc(O)c1
7 | 37% | 38% | 69% | 23% | O=C1NC(=S)N/C1=C\C=C\c1ccco1
8 | 33% | 11% | 10% | inactive | COc1ccccc1/C=C1\SC(=S)NC1=O
9 | 14% | 12% | 11% | inactive | O=C1NC(=S)N[C@@H]1Cc1ccccc1
10 | 48% | 39% | 11% | inactive | O=C1NC(=S)N/C1=C\c1ccc(O)cc1
11 | 27% | 25% | inactive | inactive | O=C1NC(=S)S/C1=C\c1c(F)c(F)c(F)c(F)c1F
12 | 26% | 14% | inactive | inactive | O=C1NC(=O)/C(=C/c2ccc(O)cc2)N1
13 | 45% | 27% | 18% | 12% | Cn1cc(/C=C2\SC(=S)NC2=O)c2ccccc21
14 | 10% | inactive | 25% | inactive | NC(=O)CC[C@@H]1NC(=S)NC1=O
15 | 56% | 28% | 15% | 14% | O=C1NC(=S)S/C1=C\c1ccc2ccccc2c1
16 | 44% | 20% | 18% | 11% | COc1ccc(/C=C2\NC(=S)NC2=O)cc1OC
17 | 52% | 25% | 17% | inactive | O=C1NC(=S)S/C1=C\c1ccco1
18 | 13% | 16% | inactive | inactive | O=C1NC(=O)/C(=C/c2sccc2Br)N1
19 | 13% | 18% | 48% | 27% | COc1ccc(/C=C/C=C2\NC(=S)NC2=O)cc1
20 | 44% | 37% | 78% | 90% | O=C1NC(=O)/C(=C/c2ccc(O)c(O)c2)S1
21 | 18% | 16% | 17% | 27% | CCCCC/C=C1\NC(=S)NC1=O
22 | 13% | inactive | inactive | inactive | O=C1CSC(=O)N1
23 | 11% | inactive | inactive | inactive | NCCCC[C@@H]1NC(=S)NC1=O
24 | inactive | inactive | inactive | inactive | O=C1NC(=O)/C(=C/c2sccc2Cl)N1

Row | inhibition (Dengue virus) | inhibition (Prothrombin (Bos taurus)) | inhibition (Escherichia coli [1]) | inhibition (Escherichia coli [2]) | SMILES
25 | inactive | inactive | inactive | 13% | CC(=O)N1C(=S)NC(=O)[C@@H]1CC(C)C
26 | 30% | 20% | inactive | 12% | C/C(=C1/SC(=O)NC1=O)c1ccc2ccccc2c1
27 | 33% | 11% | 10% | inactive | COc1cccc(/C=C2\SC(=S)NC2=O)c1
28 | inactive | 18% | 44% | inactive | O=C1NC(=O)/C(=C/c2sccc2Br)S1
29 | inactive | 23% | 29% | 18% | C/C(=C1/NC(=S)NC1=O)c1ccc(F)cc1
30 | 16% | 25% | 38% | inactive | O=C1NC(=O)/C(=C/c2ccc(Cl)s2)N1
31 | inactive | inactive | inactive | inactive | O=C1NC(=O)C(Cc2ccccc2)S1 (configuration not stated)
32 | 19% | 32% | 84% | 11% | COc1ccc(/C=C2\SC(=O)NC2=O)cc1
33 | inactive | inactive | inactive | 11% | Cc1ccc(/C=C2\NC(=O)NC2=O)cc1
34 | 50% | 35% | 89% | 65% | O=C1NC(=S)S/C1=C\c1ccc(O)c(O)c1
35 | 22% | 22% | inactive | inactive | O=C1NC(=O)/C(=C/c2ccc(Br)s2)N1
36 | 17% | 11% | 25% | 10% | COc1cccc(/C=C2\SC(=O)NC2=O)c1
37 | 22% | 29% | 13% | 40% | O=C1NC(=S)S/C1=C\C1CCCCC1
38 | 24% | 29% | 17% | 13% | O=C1NC(=S)N/C1=C\c1c(F)c(F)c(F)c(F)c1F
39 | 36% | 15% | inactive | inactive | O=C1NC(=O)/C(=C/c2c[nH]c3ccccc23)N1
40 | inactive | inactive | inactive | 24% | O=C1NC(=S)NC1=C(c1ccccc1)c1ccccc1
41 | 16% | 22% | inactive | inactive | O=C1NC(=O)/C(=C/c2cccs2)N1
42 | inactive | inactive | inactive | inactive | O=C1NC(=O)C(Cc2cccs2)N1 (configuration not stated)
43 | 25% | 14% | 11% | 66% | CCCC/C=C1\NC(=S)NC1=O
44 | 37% | 11% | inactive | inactive | N#Cc1ccc(/C=C2\NC(=S)NC2=O)cc1
45 | 18% | inactive | inactive | 11% | O=C1NC(=O)/C(=C/c2cccc(O)c2)S1
46 |  | inactive |  |  | O=C1NC(=S)S/C1=C\c1ccccn1
47 |  | 23% |  |  | Cc1ccc(/C=C2\SC(=S)NC2=O)cc1
